According to the array DNA melting data of Ke et al. (doi:10.1101/2024.01.08.574731):

Legend:
[1] = folding enthalpy; higher = less favourable; fluorescence melt of hairpins on a sequencing array, two-state fit; conditions: sodium 0.088 M
Method in brief: (§1)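 Folding enthalpy and melting temperature come from bootstrapped two-state fits to Cy3 fluorescence of library hairpins carrying annealed Cy3 and quencher oligos on a sequenced MiSeq flow cell. Imaging was done in 50 mM Na-HEPES pH 8.0, 25 mM NaCl, stepping by 2.5 °C up to 60 °C, and signals were normalised to pre-quench Cy3 and to control constructs. Results of four replicates were combined by inverse variance, and fitted temperatures were raised by 9.35 °C to match UV melts.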

[2] = melting temperature; fluorescence melt of hairpins on a sequencing array, two-state fit, raised by 9.35 °C to match UV melts; conditions: sodium 0.088 M
Method in brief: as §1

Sequence | folding enthalpy [1] | Tm [2]
GTACACGCGAAAGCGTAC (((..(((....)))))) | -33.7 kJ/mol | 35.5 °C
GTACACGGAAACGCGTAC ((((.((....)).)))) | -168 kJ/mol | 48.3 °C
GTACAGCGAAAGCTCTAC (((.(((....))).))) | -72.6 kJ/mol | 29.5 °C
GTACAGCGAAAGCTTTAC (((.(((....))).))) | -103 kJ/mol | 39.6 °C
GTACATCGAAAGATATAC (((.(((....))).))) | -66.9 kJ/mol | 29.6 °C
GTACATGGAAACATGTAC (((((((....))))))) | -216 kJ/mol | 55.7 °C
GTACCACCGAAAGGTTAC (((..(((....)))))) | -48.3 kJ/mol | 21.6 °C
GTACCACGAAAGTGCTAC (((.(((....))).))) | -57.1 kJ/mol | 33.6 °C
GTACCAGGAAACTGGTAC (((((((....))))))) | -169 kJ/mol | 62.2 °C
GTACCCCGAAAGGGTTAC (((.(((....))).))) | -82.1 kJ/mol | 41.8 °C
GTACCCGAAAGGGGTTAC ((((((....)))..))) | -42.2 kJ/mol | 35.2 °C
GTACCCGAAAGGGTCTAC ((((((....)))..))) | -44.7 kJ/mol | 42.2 °C
GTACCCGAAAGGGTGTAC ((((((....)))..))) | -42.2 kJ/mol | 40.3 °C
GTACCCGAAAGGGTTTAC ((((((....)))..))) | -34 kJ/mol | 33 °C
GTACCCGGAAACAGGTAC (((((.(....).))))) | -107 kJ/mol | 39.4 °C
GTACCGCGAAAGCGTAC (((.(((....)))))) | -59 kJ/mol | 51.1 °C
GTACCGCGAAAGCGTTAC (((.(((....))).))) | -87.8 kJ/mol | 42.9 °C
GTACCGGGAAACCAGTAC ((((.((....)).)))) | -98.5 kJ/mol | 38.4 °C
GTACCGGGAAACCGGCAC ((.((((....)))).)) | -74.1 kJ/mol | 47.9 °C
GTACCGGGAAACTGGTGC (.(((.(....).))).) | -108 kJ/mol | 42.4 °C
GTACCTCGAAAGAGTTAC (((.(((....))).))) | -117 kJ/mol | 35.3 °C
GTACCTGAAAAGGTAC ((((((....)))))) | -132 kJ/mol | 60 °C
GTACCTGGAAACAGATAC (((.(((....))).))) | -78.5 kJ/mol | 32.7 °C

Sequence | folding enthalpy [1] | Tm [2]
GTACGACGAAAGTCTAC (((.(((....)))))) | -82.3 kJ/mol | 37.2 °C
GTACGAGGAAACTCGCAC ((.((((....)))).)) | -82.6 kJ/mol | 42.4 °C
GTACGAGGAAACTCGTAC (((((((....))))))) | -152 kJ/mol | 61.9 °C
GTACGAGGAAACTCGTGC (.(((((....))))).) | -164 kJ/mol | 52 °C
GTACGCACGAAAGTGTAC (((..(((....)))))) | -65.2 kJ/mol | 36.4 °C
GTACGCGAAAGCGACTAC ((((((....)))..))) | -49.7 kJ/mol | 41.9 °C
GTACGCGAAAGCGGATAC ((((((....)))..))) | -43 kJ/mol | 37.1 °C
GTACGCGAAAGCGGGTAC ((((((....)))..))) | -44.4 kJ/mol | 38.7 °C
GTACGCGGAAACGCGCAC ((.((((....)))).)) | -58.6 kJ/mol | 52.9 °C
GTACGCGGAAACGCGTGC (.(((((....))))).) | -64.6 kJ/mol | 60.9 °C
GTACGCTCGAAAGAGTAC (((..(((....)))))) | -91.2 kJ/mol | 34.1 °C
GTACGGCGAAAGCCATAC (((.(((....))).))) | -74.2 kJ/mol | 42.1 °C
GTACGGCGAAAGCCTTAC (((.(((....))).))) | -80.8 kJ/mol | 43.2 °C
GTACGGGGAAACCCGTAC (((((((....))))))) | -175 kJ/mol | 67.3 °C
GTACGGGGAAACCCGTGC (.(((((....))))).) | -113 kJ/mol | 55.6 °C
GTACGTGGAAACACGTGC (.(((((....))))).) | -117 kJ/mol | 54.2 °C
GTACGTGGAAACATGTGC (.((.((....)).)).) | -102 kJ/mol | 36.5 °C
GTACTACGAAAGTACTAC (((.(((....))).))) | -74.6 kJ/mol | 38.6 °C
GTACTACGAAAGTATTAC (((.(((....))).))) | -98.2 kJ/mol | 32.8 °C
GTACTAGGAAACCAGTAC (((((.(....).))))) | -113 kJ/mol | 36 °C
GTACTAGGAAACTAGTAC (((((((....))))))) | -168 kJ/mol | 52.3 °C
GTACTCCGAAAGGAATAC (((.(((....))).))) | -109 kJ/mol | 37.7 °C
GTACTCCGAAAGGATTAC (((.(((....))).))) | -124 kJ/mol | 37.6 °C

Sequence | folding enthalpy [1] | Tm [2]
GTACTCGAAAGAGGGTAC ((((((....)))..))) | -59.5 kJ/mol | 33.7 °C
GTACTCGGAAACGAGCAC ((.((((....)))).)) | -80.9 kJ/mol | 48.6 °C
GTACTCGGAAACGAGTAC (((((((....))))))) | -158 kJ/mol | 63 °C
GTACTCGGAAACGGGTAC ((((.((....)).)))) | -178 kJ/mol | 50.6 °C
GTACTGGAAACAGTAC ((((((....)))))) | -151 kJ/mol | 54.7 °C
GTACTGGGAAACTAGTAC (((((.(....).))))) | -154 kJ/mol | 42.2 °C
GTACTTCGAAAGAAATAC (((.(((....))).))) | -71.3 kJ/mol | 29.3 °C
GTACTTCGAAAGAATAC (((.(((....)))))) | -32.9 kJ/mol | 25.9 °C
GTACTTGAAAAAGTAC ((((((....)))))) | -137 kJ/mol | 48.6 °C
GTACTTGGAAACAGGTAC ((((.((....)).)))) | -136 kJ/mol | 40.1 °C
GTAGAACGAAAGTTTAC (((.(((....)))))) | -41.8 kJ/mol | 27.4 °C
GTAGAACGAAAGTTTTAC (((.(((....))).))) | -128 kJ/mol | 40.2 °C
GTAGAAGAAATTCTAC ((((((....)))))) | -111 kJ/mol | 39.4 °C
GTAGAATCGAAAGATTAC (((..(((....)))))) | -46.1 kJ/mol | 27.3 °C
GTAGACGAAAGTCTCTAC ((((((....)))..))) | -48.7 kJ/mol | 34.9 °C
GTAGACGGAAACGTCTAC (((((((....))))))) | -210 kJ/mol | 61.3 °C
GTAGACTCGAAAGAGTAC (((..(((....)))))) | -58.3 kJ/mol | 31.2 °C
GTAGAGCGAAAGCTGTAC (((.(((....))).))) | -105 kJ/mol | 50.9 °C
GTAGAGGCGAAAGCCTAC (((..(((....)))))) | -36.9 kJ/mol | 38 °C
GTAGATCGAAAGATATAC (((.(((....))).))) | -136 kJ/mol | 42.3 °C
GTAGATCGAAAGATTAC (((.(((....)))))) | -56.6 kJ/mol | 29.3 °C
GTAGATGCGAAAGCATAC (((..(((....)))))) | -49.9 kJ/mol | 31.1 °C
GTAGATGGAAACATCCAC ((.((((....)))).)) | -70.7 kJ/mol | 30.4 °C

Sequence | folding enthalpy [1] | Tm [2]
GTAGATGGAAACATTTAC (((.(((....))).))) | -72.5 kJ/mol | 32.1 °C
GTAGATGGAAACGTCTAC (((((.(....).))))) | -131 kJ/mol | 43.6 °C
GTAGCAGGAAACTGCTAC (((((((....))))))) | -137 kJ/mol | 66.2 °C
GTAGCCGAAAGGCATAC ((((((....))).))) | -50 kJ/mol | 43.5 °C
GTAGCCGAAAGGCATTAC ((((((....)))..))) | -31.3 kJ/mol | 27 °C
GTAGCCGAAAGGCCATAC ((((((....)))..))) | -34.2 kJ/mol | 22.3 °C
GTAGCCGAAAGGCCTTAC ((((((....)))..))) | -39.4 kJ/mol | 33.5 °C
GTAGCCGAAAGGCGATAC ((((((....)))..))) | -39.5 kJ/mol | 41.3 °C
GTAGCCGAAAGGCTCTAC ((((((....)))..))) | -36.8 kJ/mol | 38.6 °C
GTAGCCGGAAACAGCTAC (((((.(....).))))) | -93.1 kJ/mol | 43.4 °C
GTAGCCGGAAACGGCCAC ((.((((....)))).)) | -42.6 kJ/mol | 39.5 °C
GTAGCCGGAAACGGTTGC (.(.(((....))).).) | -63.7 kJ/mol | 36.4 °C
GTAGCGAAAGCTAC (((((....))))) | -108 kJ/mol | 68.7 °C
GTAGCGCCGAAAGGCTAC (((..(((....)))))) | -52 kJ/mol | 36.3 °C
GTAGCGCGAAAGCGATAC (((.(((....))).))) | -101 kJ/mol | 68 °C
GTAGCGGGAAACCACTAC ((((.((....)).)))) | -143 kJ/mol | 42.2 °C
GTAGCTCGAAAGAGTAC (((.(((....)))))) | -76.6 kJ/mol | 36.2 °C
GTAGGACGAAAGTCATAC (((.(((....))).))) | -117 kJ/mol | 52.5 °C
GTAGGCCGAAAGGCGTAC (((.(((....))).))) | -111 kJ/mol | 62.4 °C
GTAGGCCGAAAGGCTAC (((.(((....)))))) | -63.1 kJ/mol | 50.6 °C
GTAGGCGAAAGCCCGTAC ((((((....)))..))) | -37.5 kJ/mol | 31.1 °C
GTAGGCGAAAGCCGCTAC ((((((....)))..))) | -36.7 kJ/mol | 43.4 °C
